The values below come from PMC10983000 (Journal of Medicinal Chemistry, 2024).

The IC50 is the point on the concentration scale where inhibition reaches its midpoint. One may read the CLint scaled as the capacity of the preparation to metabolise the compound, expressed as a volume cleared per time. Broadly, the clearance is a measure of how efficiently the substance is removed, as volume per time. Read a high clearance as efficient removal.

For data set [1], the system named is pAKT in T47D (PI3Kα^H1047R) cells. As to the kind of experiment: pAKT AlphaLISA assay, T47D. The format is cell-based. The conditions noted are these: for IC50: Homo sapiens, T47D, 24 h, read-out: pAKT AlphaLISA IC50 T47D, T47D (PI3Kα^H1047R), inhibition of pAKT formation after 24 h of treatment. For orientation: Bead proximity is the source of the signal in Alpha formats.

For data set [2], the system named is pAKT in SKBR3 (PI3Kα^WT) cells. Briefly: pAKT AlphaLISA assay, SKBR3. The class given is cell-based. The conditions noted are these: Homo sapiens, SK-BR-3, 24 h, read-out: pAKT AlphaLISA IC50 SKBR3.
In data set [3] the test system is T47D (PI3Kα^H1047R) cells. As to the kind of experiment: Viability assay. The class given is cell-based. Particulars: for viability selectivity 1047R/WT IC50: T47D vs SKBR3 viability IC50.
Data set [4] can be described thus: Intrinsic clearance in human hepatocytes. The format is in vitro ADME.
Data set [5] deals with pAKT in HCC1954 tumors (PI3Kα^H1047R). Briefly: Single dose pharmacodynamic study, HCC1954 tumor model. The class given is in vivo, mouse. The conditions noted are these: PO 100 or 300 mg/kg single dose. Put shortly: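 Mice carried xenografts of HCC1954, an ER-/HER2+ human breast tumour line with endogenous PI3Kα H1047R. They received a single dose of test compound, and tumour pAKT modulation was measured at 1 h and at 8 h post dose.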

A short description of data set [6]: Intrinsic clearance in dog hepatocytes. The class given is in vitro ADME. In outline: (§1)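 CLint was derived by scaling in vitro half-lives measured in pooled hepatocytes.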
Data set [7] can be described thus: Mouse pharmacokinetics. The format is in vivo, CD-1 Mouse.
A short description of data set [8]: Metabolite ID in human hepatocytes. The class given is in vitro ADME.
The nature of data set [9]: Intrinsic clearance in rat hepatocytes. The class given is in vitro ADME. In outline: as §1
The nature of data set [10]: Rat pharmacokinetics. The format is in vivo. The conditions noted are these: male, Sprague-Dawley, plasma, iv, 3 mg/kg.
Data set [11] is described as follows: Intrinsic clearance in mouse hepatocytes. The format is in vitro ADME. In outline:
as §1

For the compound `Cc1cc([C@@H](C)Nc2ccccc2C(=O)O)c2oc(N3CCC(C)(C)CC3)c(C)c(=O)c2c1` [Compound 4, reference compound], the figures for the IC50 in data set [1] and in [2] were 3 nM and 3180 nM, respectively.

`Cc1ccccc1C1NC(=O)c2cc(NC3COC3)cc(NC(=O)c3csc4ccccc34)c21` (stereo not shown) [Compound 5, reference compound]: the 50% inhibitory concentration (IC50) turned out to be 332 nM in data set [1] and 115 nM in [2].

Take `Cc1cc([C@@H](C)Nc2ccccc2C(=O)O)c2nc(N3CCCCC3)cc(=O)n2c1` [Compound 7]: the IC50 in data set [1] was 78 nM; in data set [2] it was 5890 nM. Further, the “viability selectivity 1047R/WT IC50” value in [3] was more than 9.

For `Cc1cc([C@@H](C)Nc2ccccc2C(=O)O)c2nc(N3CCCCC3)c(C)c(=O)n2c1` [Compound 8], the IC50 came out at 3 nM in data set [1] and 1460 nM in data set [2]. The “viability selectivity 1047R/WT IC50” value in data set [3] is on record as more than 83.

For `Cc1cc(C(C)Nc2ccccc2C(=O)O)c2nc(N3CCC(C)(C)CC3)n(C)c(=O)c2c1` (stereo not shown) [Compound 9], the IC50 in data set [1] came to 179 nM. Besides, in [3] (T47D viability), the “fold decrease in potency (viability) compared to compound 4” value is listed as 39 fold.

Turning to `Cc1cc(C(C)Nc2ccccc2C(=O)O)c2nc(N3CCCCC3)ncc2c1` (stereo not shown) [Compound 10], in data set [1], the IC50 is 2540 nM.

Consider `Cc1cc([C@@H](C)Nc2ccccc2C(=O)O)c2nc(N3CCCCC3)c(F)c(=O)n2c1` [Compound 11], for which the results for the IC50 in [1] and in [2] were 0.3 nM and more than 10000 nM, respectively.

Regarding `Cc1cc([C@@H](C)Nc2ccccc2C(=O)O)c2nc(N3CCCCC3)c(C#N)c(=O)n2c1` [Compound 12], the IC50 in data set [1] is 1 nM; in data set [2], 4740 nM. For the same compound, the “fold more potent than 8” value in [1] (pAKT T47D) is reported as 3 fold. For the same compound, the “fold more stable in human hepatocytes than 8” value in [4] (Clint human hepatocytes) turned out to be 4 fold.

Regarding `Cc1cc([C@@H](C)Nc2ccccc2C(=O)O)c2nc(N3CCCCC3)c(C(F)(F)F)c(=O)n2c1` [Compound 13], the IC50 in data set [1] is 28 nM; in data set [2] it was more than 10000 nM.

For the compound `Cc1cc([C@@H](C)Nc2ccccc2C(=O)O)c2nc(N3CCCCC3)c(C(N)=O)c(=O)n2c1` [Compound 14], the IC50 in data set [1] and in data set [2] was more than 10000 nM each time.

As for `Cc1cc([C@@H](C)Nc2ccccc2C(=O)O)c2nc(N3CCC(F)(F)CC3)c(C#N)c(=O)n2c1` [Compound 17, (R)-2-((1-(3-Cyano-2-(4,4-difluoropiperidin-1-yl)-7-methyl-4-oxo-4H-pyrido[1,2-a]pyrimidin-9-yl)ethyl)amino)benzoic Acid], the “pAKT inhibition after oral dosing” value in data set [5] is listed as “negligible inhibition of pAKT”. The CLint scaled in [6] was determined as 104 mL/min/kg; in data set [9] it was 70 mL/min/kg; in data set [11], 304 mL/min/kg. Also, the clearance in data set [7] (female, CD-1, mouse, plasma, iv, 3 mg/kg) was found to be 180 mL/min/kg; in data set [10], 46 mL/min/kg. In data set [7] (rodents (mouse and rat)), the bioavailability in rodents is on record as 48–57 %F. Moreover, the “metabolite identified in human hepatocytes” value in [8] is listed as “glucuronidation of the benzoic acid was the only discernible metabolite”. Also, the “fold decrease of intrinsic clearance in human hepatocytes compared to 12” value in [4] was 3 fold.

Consider `Cc1cc([C@@H](C)Nc2ccccc2C(=O)O)c2nc(C3CCC(F)(F)CC3)c(C#N)c(=O)n2c1` [Compound 19], for which the “fold loss in potency in T47D cellular viability assay” value in data set [3] (on replacing the piperidine nitrogen (4,4-difluorocyclohexane)) is on record as 5 fold.

For the compound `Cc1cc([C@@H](C)Nc2ccc(Cl)cc2C(=O)O)c2nc(N3CCC(F)(F)CC3)c(C#N)c(=O)n2c1` [Compound 24], the IC50 in data set [1] was found to be 15 nM.
